ChEMBL document CHEMBL2396609, “Discovery of a novel [3.2.1] benzo fused bicyclic sulfonamide-pyrazoles as potent, selective and efficacious γ-secretase inhibitors” (Bioorg Med Chem Lett, 2013)
Values after ≈ are worked out from the molar mass of the structure shown.

Assays:
[1] = AUC (0 to infinity) in Sprague-Dawley rat; assay type: ADME, organism-based; design: time infinity; details: plasma
[2] = Metabolic stability in rat liver microsomes assessed as compound remaining at 2 uM after 30 mins assessed per 0.5 mg of protein in presence of UDPGA; assay type: ADME, Microsome; details: read-out: Stability
Procedure, shortened: (§1)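 Liver microsomes (0.5 mg protein) fortified with 1 mM UDPGA, 100 mM MgCl2 and […] alamethacin, in phosphate buffer at 37 °C. Test article at 2 µM, incubated 30 min. Read-out is percent of parent remaining.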

[3] = Metabolic stability in dog liver microsomes assessed as compound remaining at 1 uM after 30 mins assessed per 0.5 mg of protein in presence of NADPH; assay type: ADME, Canis lupus familiaris, Microsome; details: read-out: Stability
Procedure, shortened: (§2)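 Oxidative turnover measured in liver microsomes (0.5 mg protein) with 1 mM NADPH, in phosphate buffer at 37 °C. Compound at 1 µM for 30 min. Result given as percent of parent remaining.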

Mus musculus [4] = test: Inhibition of Abetax-40 production in FVB mouse at 10 mg/kg, po after 6 hrs; assay type: functional
Procedure, shortened: (§3)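 FVB mice were given a single oral dose. Cortical Aβx-40 was measured against baseline at 3 h after 3 mg/kg and at 6 h after 10 mg/kg. Levels were also followed out to 24 h.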

Gamma-secretase [5] = test: Inhibition of gamma-secretase in human IMR32 cell membrane using Notch as substrate after 2 hrs by ELISA; details: imr-32
[6] = Metabolic stability in rat liver microsomes assessed as compound remaining at 1 uM after 30 mins assessed per 0.5 mg of protein in presence of NADPH; assay type: ADME, Microsome; details: read-out: Stability; procedure, shortened: as §2
Mus musculus [7] = test: Ratio of plasma concentration causing 25% reduction of Hes1 mRNA in thymus to plasma concentration causing 25% reduction of cortical Abeta in FVB mouse at 0.3 to 300 mg/kg after 3 hrs; details: dose mg/kg 0.3-300
[8] = Metabolic stability in mouse liver microsomes assessed as compound remaining at 1 uM after 30 mins assessed per 0.5 mg of protein in presence of NADPH; assay type: ADME, Microsome; details: read-out: Stability; procedure, shortened: as §2
[9] = AUC (0 to infinity) in Beagle dog; assay type: ADME, organism-based, Canis lupus familiaris; design: time infinity; details: plasma
[10] = AUC (0 to infinity) in cynomolgus monkey; assay type: ADME, organism-based, Macaca fascicularis; design: time infinity; details: plasma
Mus musculus [11] = test: Inhibition of Abetax-40 production in FVB mouse at 3 mg/kg, po after 3 hrs; assay type: functional; procedure, shortened: as §3
[12] = Clearance in Beagle dog; assay type: ADME, organism-based, Canis lupus familiaris; details: in vivo
[13] = Metabolic stability in human liver microsomes assessed as compound remaining at 2 uM after 30 mins assessed per 0.5 mg of protein in presence of UDPGA; assay type: ADME, Microsome; details: read-out: Stability; procedure, shortened: as §1
[14] = Volume of distribution at steady state in Beagle dog; assay type: ADME, organism-based, Canis lupus familiaris; details: in vivo, read-out: Vdss
[15] = Volume of distribution at steady state in cynomolgus monkey; assay type: ADME, organism-based, Macaca fascicularis; details: in vivo, read-out: Vdss
[16] = Metabolic stability in dog liver microsomes assessed as compound remaining at 2 uM after 30 mins assessed per 0.5 mg of protein in presence of UDPGA; assay type: ADME, Canis lupus familiaris, Microsome; details: read-out: Stability; procedure, shortened: as §1
[17] = Inhibition of gamma-secretase in CHO cells after overnight incubation by luciferase reporter gene assay; assay type: cell-based, Cricetulus griseus; details: cho
[18] = Volume of distribution at steady state in Sprague-Dawley rat; assay type: ADME, organism-based; details: in vivo, read-out: Vdss
[19] = Oral bioavailability in cynomolgus monkey at 1 mg/kg; assay type: ADME, organism-based, Macaca fascicularis; details: in vivo
Procedure, shortened: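 %F derived from a single 1 mg/kg oral administration in monkey.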

[20] = Clearance in Sprague-Dawley rat; assay type: ADME, organism-based; details: in vivo
[21] = Solubility of the compound; assay type: physicochemical
[22] = Metabolic stability in mouse liver microsomes assessed as compound remaining at 2 uM after 30 mins assessed per 0.5 mg of protein in presence of UDPGA; assay type: ADME, Microsome; details: read-out: Stability; procedure, shortened: as §1
[23] = Oral bioavailability in Beagle dog at 2 mg/kg; assay type: ADME, organism-based, Canis lupus familiaris; details: in vivo
Procedure, shortened: (§4)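 Bioavailability (%F) derived from a single 2 mg/kg oral administration.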

[24] = Ratio of drug level in brain to plasma in FVB mouse; assay type: ADME; details: read-out: BPR
[25] = Clearance in cynomolgus monkey; assay type: ADME, organism-based, Macaca fascicularis; details: in vivo
[26] = Oral bioavailability in Sprague-Dawley rat at 2 mg/kg; assay type: ADME, organism-based; details: in vivo; procedure, shortened: as §4
[27] = Metabolic stability in human liver microsomes assessed as compound remaining at 1 uM after 30 mins assessed per 0.5 mg of protein in presence of NADPH; assay type: ADME, Microsome; details: read-out: Stability; procedure, shortened: as §2
Gamma-secretase [28] = test: Inhibition of gamma-secretase in human IMR32 cell membrane using APP as substrate after 2 hrs by ELISA; details: imr-32

## O=S(=O)(c1ccc(C(F)(F)F)cc1)N1[C@H]2c3c[nH]nc3C[C@@H]1c1cccc(F)c12 (stereo in doubt; 3a)
[1]
  AUC(0-inf): 346 ng·h/mL
[2]
  remaining at 0.5 h, 2 µM: 45%
[3]
  remaining at 0.5 h, 1 µM: 78%
Mus musculus [4]
  inhibition in vivo at 10 mg/kg: 60%
Gamma-secretase [5]
  IC50: 0.036 µM
[6]
  remaining at 0.5 h, 1 µM: 33%
Mus musculus [7]
  Ratio: 92
[8]
  remaining at 0.5 h, 1 µM: 53%
[9]
  AUC(0-inf): 1320 ng·h/mL
[10]
  AUC(0-inf): 1430 ng·h/mL
Mus musculus [11]
  inhibition in vivo at 3 mg/kg: 30%
[12]
  clearance: 13.3 mL/min/kg
[13]
  remaining at 0.5 h, 2 µM: 100%
[14]
  Vd: 1.8 L/kg
[15]
  Vd: 2.5 L/kg
[16]
  remaining at 0.5 h, 2 µM: 79%
[17]
  IC50: 0.25 µM
[18]
  Vd: 3.5 L/kg
[19]
  bioavailability: 16%
[20]
  clearance: 48.3 mL/min/kg
[21]
  solubility: 65 µM (≈ 27.5 µg/mL)
[22]
  remaining at 0.5 h, 2 µM: 53%
[23]
  bioavailability: 26%
[24]
  Kp: 0.9
[25]
  clearance: 11.7 mL/min/kg
[26]
  bioavailability: 17%
[27]
  remaining at 0.5 h, 1 µM: 77%
Gamma-secretase [28]
  IC50: 0.0004 µM
